This is a sample that favours compounds with a hit; in the whole collection about 0.72% have one here.
mIAP block: blocks mouse intestinal alkaline phosphatase; inhibition, % at 10 µM; AID 2806; purified mouse IAP, CDP-Star luminescence, 30 min; actives 0.2% (n = 330,000);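 active = inhibition of at least 40% at 10 µM in the primary screen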;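 note: plate controls were DMSO with enzyme for no effect and no enzyme wells for full effect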
bIAP inhibitor: intestinal alkaline phosphatase (bovine) inhibition. AID 1019. 190,000 tested, under 10 active. purified bovine IAP, CDP-star luminescence, 30 min. inhibition, % at 20 µM;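 active = over 50% inhibition of intestinal alkaline phosphatase at 20 µM in the single-dose screen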
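Assay system – bovine IAP enzyme · Quantity – bovine IAP at 1/65,000,000 final dilution · Detection – CDP-star luminescence signal · Times – 30 min reaction at room temperature · Also added – CDP-star substrate at 30 µM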
mIAP activ: mouse IAP activation; muIAP, CDP-Star luminescence, 30 min; active compounds read high; 1 = vehicle-only enzyme signal, 0 = enzyme-free wells; activation factor at 10 µM; actives 0.24% (n = 330,000); AID 2805;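 active = activation factor of at least 2 at 20 µM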
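System: mouse IAP enzyme. Reagent: CDP-Star chemiluminescent phosphatase substrate. Benchmarks: DMSO wells, no-enzyme wells. Times: 30 min enzyme-substrate-compound incubation at room temperature. Detection: luminescence from enzymatic CDP-Star hydrolysis. Doses: test compounds delivered from DMSO solution.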
hIAP act: human IAP activation; purified human IAP, CDP-Star luminescence, 30 min; active compounds read high; 1 = vehicle-only enzyme, 0 = enzyme-free background; activation factor at 10 µM; actives 0.16% (n = 330,000); AID 2524;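 active = activation factor of the enzyme at least 2-fold when tested at 20 µM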
Target sequence (P09923 whole entry, looked up): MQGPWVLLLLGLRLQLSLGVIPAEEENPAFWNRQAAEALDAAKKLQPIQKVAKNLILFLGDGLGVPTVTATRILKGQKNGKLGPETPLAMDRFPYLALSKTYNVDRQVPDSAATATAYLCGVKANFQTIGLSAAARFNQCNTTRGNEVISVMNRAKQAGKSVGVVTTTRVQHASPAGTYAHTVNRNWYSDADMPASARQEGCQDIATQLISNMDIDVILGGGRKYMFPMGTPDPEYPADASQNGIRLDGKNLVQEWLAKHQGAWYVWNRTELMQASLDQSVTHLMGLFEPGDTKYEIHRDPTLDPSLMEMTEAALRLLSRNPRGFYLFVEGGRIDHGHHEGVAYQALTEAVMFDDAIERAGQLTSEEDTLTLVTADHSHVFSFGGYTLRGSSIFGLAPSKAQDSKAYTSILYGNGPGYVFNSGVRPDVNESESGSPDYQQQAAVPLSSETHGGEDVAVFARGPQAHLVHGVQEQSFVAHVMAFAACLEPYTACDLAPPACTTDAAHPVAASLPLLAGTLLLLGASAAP
bIAP activator: increases bovine intestinal alkaline phosphatase activity | purified bovine IAP, CDP-star luminescence, 30 min; active compounds read high; fold of DMSO-control signal, blank-subtracted | activation factor at 20 µM | actives 0.17% (n = 200,000);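 active = activation factor of 2 or more at 20 µM, a signal rise over negative controls twice the positive control's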
hIAP block: human IAP inhibition; purified IAP, CDP-Star luminescence, 30 min; inhibition, % at 10 µM; P09923; AID 2544; actives 0.12% (n = 330,000);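 active = inhibition reaching a set limit with compound at 10 µM in the primary screen, cut at about 35% in these data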;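 note: plate controls were DMSO wells with enzyme for no effect and no-enzyme buffer wells for full effect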
mIAP inh conf: mouse IAP inhibition confirmation | shares compounds with mIAP block | purified mouse IAP, CDP-Star luminescence, 30 min | inhibition, % at 10 µM | actives 4.7% (n = 11,000) | AID 434971;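 active = inhibition of at least 40% at 10 µM in either of the two replicates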;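 note: plate controls were DMSO wells with enzyme for no effect and buffer wells lacking enzyme for full effect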
The depositor's hits bear a star; i = inactive; x = no result shown.

SMILES	mIAP block	bIAP inhibitor	mIAP activ	hIAP act	bIAP activator	hIAP block	mIAP inh conf
C#CCOCCOCCOCCNc1nc(N2CCOCC2)nc(N2CCN(C(=O)CCCCCCCCCCNC(=O)[C@@H]([C@H](C)CC)n3cc(CCCCCN)nn3)CC2)n1	-68.8	x	1.69	1.08	x	-8.4	x
CCOc1ccc(S(=O)(=O)Nc2ncn[nH]2)cc1	0.4	x	0.996	0.887	x	11.3	x
C=CCn1c(SCC(=O)c2ccc(O)c(O)c2)nnc1-c1cccnc1	57.2*	x	0.428	0.87	x	13.0	62.8*
O=C1OC2(c3ccccc31)c1cc(I)c(O)c(I)c1Oc1c2cc(I)c(O)c1I	44.4*	x	0.556	0.736	x	26.4	64.4*
CC1CC(Nc2ccccc2)=NC1(C)C (centres undefined)	-5.4	-2.4	1.05	1.05	1	-5.5	x
COc1ccc(C2c3ccc(O)cc3Oc3ncn4nc(-c5ccccn5)nc4c32)cc1OC (centres undefined)	-4.9	x	1.05	1.27	x	-27.5	x
C=CCNC(=O)c1cccc(Br)c1	5.6	4.4	0.944	0.96	1	4.0	x
NN1C(=O)/C(=C\c2ccco2)SC1=S	78.2*	x	0.218	0.85	x	15.0	86.5*
CCOc1ccc(S(=O)(=O)Nc2cc(Sc3ncn[nH]3)c3oc(=O)sc3c2)cc1	71.7*	-35.2	0.283	0.869	1.4	13.1	82.0*
O=C(Nc1cccc(-c2cccc(Cl)c2)c1)C1CCN(Cc2ccccn2)CC1	-98.2	x	1.98	1.5	x	-50.2	x
CC(=O)NC1(c2nnnn2CCOC(=O)Nc2ccc(Cl)cc2)CCCC1	-6.6	1.8	1.07	1.04	1	-3.7	x
C=C1c2cccc(O)c2C(=O)C2C(=O)[C@]3(O)C(=O)C(C(N)=O)C(=O)[C@@H](N(C)C)[C@@H]3[C@@H](O)[C@H]12 (some centres undefined)	48.8*	x	0.512	0.891	x	10.9	48.0*
O=c1[nH]c2ccc(S(=O)(=O)N3CCCCC3)cc2o1	79.8*	10.8	0.202	0.956	0.9	4.4	74.3*
CSc1ccc(S(=O)(=O)Nc2ccc(S(=O)(=O)Nc3ccc(C)cc3)cc2)cc1	5.3	3.8	0.947	0.832	1	16.8	x
CCOc1ccc(S(=O)(=O)Nc2ccc(O)c(Sc3ncn[nH]3)c2)cc1	44.2*	-2.6	0.558	1.06	1	-5.7	62.0*
c1ccc(Cc2nnc3n2N=C(c2ccccc2)CS3)cc1	-4.7	2.3	1.05	1.05	1	-5.3	x
O=C1CC(=O)N(Cc2ccco2)C(=S)N1	70.3*	-8.9	0.297	0.789	1.1	21.1	74.9*
O=C(/C=C/c1ccccc1)Nc1nc(-c2ccncc2)cs1	6.3	-6.9	0.937	0.987	1.1	1.3	x
Cc1ccc(-c2nnn(CC(=O)N(c3ccccc3F)C(C(=O)NC3CCCC3)c3ccncc3)n2)o1 (centres undefined)	-4.7	x	1.05	1.03	x	-3.0	x
S=c1[nH]nc(-c2cccnc2)n1/N=C/C=C/c1ccco1	46.9*	2.6	0.531	0.971	1	2.9	60.5*
CC(C)(C)N(NC(=O)Nc1ccc(Cl)c(Cl)c1)C(=O)c1ccccc1	i	-2.1	6.83*	1.83	1	-83.0	-295.1
O=C1CSC(=S)N1/N=C/c1ccc(Cl)c([N+](=O)[O-])c1	50.5*	x	0.495	1.03	x	-3.2	48.0*
O=C1CC(=O)N(Cc2cccs2)C(=O)N1	0.6	4.4	0.994	0.864	1	13.6	x
Cc1ccc2c(c1)N(CC(=O)NCc1ccco1)C(=O)C(C(C)C)O2 (centres undefined)	-3.2	x	1.03	0.846	x	15.4	x
CCOc1ccc(N(CC(=O)N/N=C/c2cccnc2)S(C)(=O)=O)cc1	1.3	-7.3	0.987	1.03	1.1	-3.3	x
O=C(c1c(O)cc(O)cc1O)C1c2c(cc(O)c3c2O[C@H](c2ccc(O)cc2)[C@@H](O)C3)OC1c1ccc(O)cc1 (some centres undefined)	58.5*	x	0.415	0.924	x	7.6	46.9*
